# ChEMBL document CHEMBL4321830, “A Chemical-Intervention Strategy To Circumvent Peptide Hydrolysis by d-Stereoselective Peptidases” (J Med Chem, 2019)
# Active and inactive are the calls of the source. The calls are words filed in the database; no cut-off is given here. Where a SMILES comes first, the peptide text is derived from it. [ ]: non-standard residue; d: D form. The star is where a group is joined. d(aIle) = CC[C@H](C)[C@@H](N)C(=O)O; NMeF = CN[C@@H](Cc1ccccc1)C(=O)O; dDab = NCC[C@@H](N)C(=O)O; Octanoyl = CCCCCCCC(=O)*; Dab = NCC[C@H](N)C(=O)O; Aib = CC(C)(N)C(=O)O; Sar = CNCC(=O)O
# Key:
# [1] = test system: Staphylococcus aureus; experiment: Antibacterial activity against Staphylococcus aureus NCTC 10788 assessed as bacterial growth inhibition by microbroth dilution method; format: functional
# [2] = test system: Escherichia coli; experiment: Antibacterial activity against Escherichia coli NCTC 12241 assessed as bacterial growth inhibition by microbroth dilution method; format: functional
# [3] = test system: D-peptidase TriF; experiment: Substrate activity at Paenibacillus polymyxa CICC10580 D-peptidase TriF expressed in Escherichia coli BL21 assessed as enzyme-mediated compound hydrolysis at 50 uM incubated for 24 hrs by UPLC-MS analysis; format: ADME; settings: read-out: Activity
# Summary of the method: (§1)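 His-purified (Ni-NTA) enzyme from IPTG-induced E. coli BL21 (200 μM IPTG after 15 °C hold). Substrate 50 μM with BogQ 20 nM for 1 h or TriFpep 200 nM for 24 h, 37 °C, in 25% PBS pH 7.4. Quenched with cold methanol, cleavage ratio by UPLC–MS at end point; two independent experiments.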
# [4] = test system: D-peptidase BogQ; experiment: Substrate activity at bacterial D-peptidase BogQ expressed in Escherichia coli BL21 assessed as enzyme-mediated compound hydrolysis at 50 uM incubated for 1 hr by UPLC-MS analysis; format: ADME; settings: bacteria; read-out: Activity; summary of the method: as §1
# [5] = Hemolytic activity in sheep erythrocytes assessed as hemolysis at 200 ug/ml incubated for 30 by spectrophotometry relative to control; format: ADME, cell-based, Ovis aries, Erythrocyte; settings: read-out: Activity
# Summary of the method: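 Defibrinated sheep blood washed four times in PBS, resuspended, mixed 1:1 with peptide in PBS (200 μg/mL in well before mixing); 30 min, 37 °C. Diluted, centrifuged, supernatant absorbance at 415 nm. Percent hemolysis relative to 0.1% Triton X-100, PBS blank; triplicate, two independent experiments averaged.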
# [6] = test system: Escherichia coli; experiment: Binding affinity to Escherichia coli NCTC 12241 lipid 2 assessed as formation of zone of inhibition at 60 uM incubated for 16 hrs by spot-on-lawn assay
# Summary of the method: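 E. coli NCTC 12241 suspended to OD600 ~1.0 in MHB, mixed into molten 0.75% MH soft agar and poured over 1.5% MHA. Peptide (final 60 μM) preincubated at 37 °C with 7 equiv chemically synthesized Gram-positive lipid II, 10 μL spotted alongside peptide alone; 16 h, 37 °C. Loss of inhibition zone indicates lipid II sequestration.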
SMILES,MIC [1] [µg/mL],MIC [2] [µg/mL],"metabolised at 24 h, 50 µM [3] [%]","metabolised at 1 h, 50 µM [4] [%]","hemolysis at 0.5 h, 200 ug/ml [5] [%]",Activity [6]
CCCCCCCC(=O)N[C@@H](C(=O)N[C@H](CCN)C(=O)NCC(=O)N[C@H](CO)C(=O)N[C@H](Cc1c[nH]c2ccccc12)C(=O)N(C)CC(=O)N[C@@H](CCN)C(=O)N[C@H](CCN)C(=O)N[C@@](C)(Cc1ccccc1)C(=O)N[C@@H](CCC(=O)O)C(=O)N[C@H](C(=O)N[C@@H](C(=O)N[C@@H](C)C(=O)O)C(C)C)C(C)C)C(C)C,> 50,> 50,0,39,–,–
CCCCCCCC(=O)N[C@@H](C(=O)N[C@H](CCN)C(=O)NCC(=O)N[C@H](CO)C(=O)N[C@H](Cc1c[nH]c2ccccc12)C(=O)N(C)CC(=O)N[C@@H](CCN)C(=O)N[C@H](CCN)C(=O)N[C@@](C)(Cc1ccccc1)C(=O)N[C@@H](CCC(=O)O)C(=O)N[C@H](C(=O)N[C@@H](C(=O)N[C@@H](C)C(=O)O)[C@@H](C)CC)C(C)C)C(C)C,> 50,> 50,0,40,–,–
CCCCCCCC(=O)N[C@@H](C(=O)N[C@@H](CCN)C(=O)NCC(=O)N[C@H](CO)C(=O)N[C@H](Cc1c[nH]c2ccccc12)C(=O)N[C@@H](CO)C(=O)N[C@@H](CCN)C(=O)N[C@H](CCN)C(=O)N[C@@H](Cc1ccccc1)C(=O)N[C@@H](CCC(=O)O)C(=O)N[C@H](C(=O)N[C@@H](C(=O)N[C@@H](C)C(=O)O)C(C)C)C(C)C)C(C)C (Octanoyl-[dV][Dab]G[dS][dW]S[Dab][dDab]FEV[dV]A-OH),> 50,> 50,–,60,–,–
CCCCCCCC(=O)N[C@@H](C(=O)N[C@H](C)C(=O)NCC(=O)N[C@H](CO)C(=O)N[C@H](Cc1c[nH]c2ccccc12)C(=O)N(C)CC(=O)N[C@@H](CCN)C(=O)N[C@H](CCN)C(=O)N(C)[C@@H](Cc1ccccc1)C(=O)N[C@@H](CCC(=O)O)C(=O)N[C@H](C(=O)N[C@@H](C(=O)N[C@@H](C)C(=O)O)C(C)C)C(C)C)C(C)C (Octanoyl-[dV][dA]G[dS][dW][Sar][Dab][dDab][NMeF]EV[dV]A-OH),> 50,> 50,0,11,–,–
CCCCCCCC(=O)N[C@@H](C(=O)N[C@H](CCN)C(=O)NCC(=O)N[C@H](CO)C(=O)N[C@H](Cc1c[nH]c2ccccc12)C(=O)N[C@@H](CO)C(=O)N[C@@H](CCN)C(=O)N[C@H](CCN)C(=O)N(C)[C@@H](Cc1ccccc1)C(=O)N[C@@H](CCC(=O)O)C(=O)N[C@H](C(=O)N[C@@H](C(=O)N[C@@H](C)C(=O)O)C(C)C)C(C)C)C(C)C (Octanoyl-[dV][dDab]G[dS][dW]S[Dab][dDab][NMeF]EV[dV]A-OH),> 50,6.25,–,15,30,Active
CCCCCCCC(=O)N[C@@H](C(=O)N[C@H](CCN)C(=O)NCC(=O)N[C@H](CO)C(=O)N[C@H](Cc1c[nH]c2ccccc12)C(=O)N(C)CC(=O)N[C@@H](CCN)C(=O)N[C@H](CCN)C(=O)N(C)[C@@H](Cc1ccccc1)C(=O)N[C@@H](CCC(=O)O)C(=O)N[C@H](C(=O)N[C@@H](C(=O)N[C@@H](C)C(=O)O)[C@@H](C)CC)C(C)C)C(C)C (Octanoyl-[dV][dDab]G[dS][dW][Sar][Dab][dDab][NMeF]EV[d(aIle)]A-OH),> 50,3.13,0,46,–,–
CCCCCCCC(=O)N[C@@H](C(=O)N[C@H](CCN)C(=O)NCC(=O)N[C@H](CO)C(=O)N[C@H](Cc1c[nH]c2ccccc12)C(=O)N(C)CC(=O)N[C@@H](CCN)C(=O)N[C@H](CCN)C(=O)N(C)[C@@H](Cc1ccccc1)C(=O)N[C@@H](CCC(=O)O)C(=O)N[C@H](C(=O)N[C@@H](C(=O)N[C@@H](C)C(=O)O)C(C)C)C(C)C)C(C)C (Octanoyl-[dV][dDab]G[dS][dW][Sar][Dab][dDab][NMeF]EV[dV]A-OH),> 50,6.25,0,43,60 to 78,Active
CCCCCCCC(=O)N[C@@H](C(=O)N[C@H](CCN)C(=O)NC(C)(C)C(=O)N[C@H](CO)C(=O)N[C@H](Cc1c[nH]c2ccccc12)C(=O)N[C@@H](CO)C(=O)N[C@@H](CCN)C(=O)N[C@H](CCN)C(=O)N(C)[C@@H](Cc1ccccc1)C(=O)N[C@@H](CCC(=O)O)C(=O)N[C@H](C(=O)N[C@@H](C(=O)N[C@@H](C)C(=O)O)C(C)C)C(C)C)C(C)C (Octanoyl-[dV][dDab][Aib][dS][dW]S[Dab][dDab][NMeF]EV[dV]A-OH),> 50,> 50,–,< 5,–,–
CCCCCCCC(=O)N[C@@H](C(=O)N[C@H](CCN)C(=O)N(C)CC(=O)N[C@H](CO)C(=O)N[C@H](Cc1c[nH]c2ccccc12)C(=O)N[C@@H](CO)C(=O)N[C@@H](CCN)C(=O)N[C@H](CCN)C(=O)N[C@@H](Cc1ccccc1)C(=O)N[C@@H](CCC(=O)O)C(=O)N[C@H](C(=O)N[C@@H](C(=O)N[C@@H](C)C(=O)O)C(C)C)C(C)C)C(C)C (Octanoyl-[dV][dDab][Sar][dS][dW]S[Dab][dDab]FEV[dV]A-OH),> 50,> 50,–,> 90,–,–
CCCCCCCC(=O)N[C@@H](C(=O)N[C@H](CCN)C(=O)N(C)CC(=O)N[C@H](CO)C(=O)N[C@H](Cc1c[nH]c2ccccc12)C(=O)N[C@@H](CO)C(=O)N[C@@H](CCN)C(=O)N[C@H](CCN)C(=O)N(C)[C@@H](Cc1ccccc1)C(=O)N[C@@H](CCC(=O)O)C(=O)N[C@H](C(=O)N[C@@H](C(=O)N[C@@H](C)C(=O)O)C(C)C)C(C)C)C(C)C (Octanoyl-[dV][dDab][Sar][dS][dW]S[Dab][dDab][NMeF]EV[dV]A-OH),> 50,> 50,–,< 5,–,–
CCCCCCCC(=O)N[C@@H](C(=O)N[C@@H](C(=O)NCC(=O)N[C@H](CO)C(=O)N[C@H](Cc1c[nH]c2ccccc12)C(=O)N(C)CC(=O)N[C@@H](CCN)C(=O)N[C@H](CCN)C(=O)N(C)[C@@H](Cc1ccccc1)C(=O)N[C@@H](CCC(=O)O)C(=O)N[C@H](C(=O)N[C@@H](C(=O)N[C@@H](C)C(=O)O)C(C)C)C(C)C)C(C)C)C(C)C (Octanoyl-[dV][dV]G[dS][dW][Sar][Dab][dDab][NMeF]EV[dV]A-OH),> 50,> 50,0,12,–,–

# Continued, in another order:
MIC [1] [µg/mL],MIC [2] [µg/mL],"metabolised at 24 h, 50 µM [3] [%]","metabolised at 1 h, 50 µM [4] [%]",SMILES,"hemolysis at 0.5 h, 200 ug/ml [5] [%]",Activity [6]
> 50,> 50,–,39,CCCCCCCC(=O)N[C@@H](C(=O)N[C@H](CCN)C(=O)NCC(=O)N[C@H](CO)C(=O)N[C@H](Cc1c[nH]c2ccccc12)C(=O)N[C@@H](CO)C(=O)N[C@@H](CCN)C(=O)N[C@H](CCN)C(=O)N[C@@](C)(Cc1ccccc1)C(=O)N[C@@H](CCC(=O)O)C(=O)N[C@H](C(=O)N[C@@H](C(=O)N[C@@H](C)C(=O)O)C(C)C)C(C)C)C(C)C,–,–
50,1.56,100,> 90,CCCCCCCC(=O)N[C@@H](C(=O)N[C@H](CCN)C(=O)NCC(=O)N[C@H](CO)C(=O)N[C@H](Cc1c[nH]c2ccccc12)C(=O)N[C@@H](CO)C(=O)N[C@@H](CCN)C(=O)N[C@H](CCN)C(=O)N[C@@H](Cc1ccccc1)C(=O)N[C@@H](CCC(=O)O)C(=O)N[C@H](C(=O)N[C@@H](C(=O)N[C@@H](C)C(=O)O)C(C)C)C(C)C)C(C)C (Octanoyl-[dV][dDab]G[dS][dW]S[Dab][dDab]FEV[dV]A-OH),53,–
> 50,3.13,0,–,CCCCCCCC(=O)N[C@@H](C(=O)N[C@H](CCN)C(=O)NCC(=O)N[C@H](CO)C(=O)N[C@H](Cc1c[nH]c2ccccc12)C(=O)NC(C)(C)C(=O)N[C@@H](CCN)C(=O)N[C@H](CCN)C(=O)N[C@@H](Cc1ccccc1)C(=O)N[C@@H](CCC(=O)O)C(=O)N[C@H](C(=O)N[C@@H](C(=O)N[C@@H](C)C(=O)O)C(C)C)C(C)C)C(C)C (Octanoyl-[dV][dDab]G[dS][dW][Aib][Dab][dDab]FEV[dV]A-OH),–,–
> 50,3.13,0,–,CCCCCCCC(=O)N[C@@H](C(=O)N[C@H](CCN)C(=O)NCC(=O)N[C@H](CO)C(=O)N[C@H](Cc1c[nH]c2ccccc12)C(=O)N(C)CC(=O)N[C@@H](CCN)C(=O)N[C@H](CCN)C(=O)N[C@@H](Cc1ccccc1)C(=O)N[C@@H](CCC(=O)O)C(=O)N[C@H](C(=O)N[C@@H](C(=O)N[C@@H](C)C(=O)O)C(C)C)C(C)C)C(C)C (Octanoyl-[dV][dDab]G[dS][dW][Sar][Dab][dDab]FEV[dV]A-OH),38,Active
> 50,> 50,–,> 90,CCCCCCCC(=O)N[C@@H](C(=O)N[C@H](CCN)C(=O)NC(C)(C)C(=O)N[C@H](CO)C(=O)N[C@H](Cc1c[nH]c2ccccc12)C(=O)N[C@@H](CO)C(=O)N[C@@H](CCN)C(=O)N[C@H](CCN)C(=O)N[C@@H](Cc1ccccc1)C(=O)N[C@@H](CCC(=O)O)C(=O)N[C@H](C(=O)N[C@@H](C(=O)N[C@@H](C)C(=O)O)C(C)C)C(C)C)C(C)C (Octanoyl-[dV][dDab][Aib][dS][dW]S[Dab][dDab]FEV[dV]A-OH),–,–
